The nature of data set [1]: Solubility of compound in PBS at pH 7.4 at 5 mg incubated at 25 degreeC for 6 hrs by UHPLC analysis. The data set is classed as physicochemical. The procedure, abridged: (§1)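 Solid compound (5 mg) was shaken in 1 mL water, PBS (pH 7.4, 50 mM) or pepsin-free SGF (pH 1.2) for 6 h at 25 °C. Suspensions were filtered (0.45 μm) and the filtrate quantified by UHPLC, reported in mg/L; triplicate, mean values.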

Data set [2] concerns RBL-2H3. As to the kind of experiment: Cytotoxicity against rat RBL-2H3 cells assessed as reduction cell viability at 100 uM after 24 hrs by WST assay. Type of data set: toxicity, cell-based. To be noted: rbl-2h3, 24 h. The procedure, abridged: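 RBL-2H3 cells were grown in MEM with 10 % FBS, 10^4 cells/well, and attached for 24 h. They were then exposed 24 h to 100 μM compound (final) or 0.1 % DMSO. WST-1 (1:10) was added for 60 min at 37 °C and absorbance read at 450 nm. Viability is expressed as % of vehicle; mean ± SEM.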

Data set [3] can be described thus: Induction of H2S release in PBS at pH 7.4 at 100 uM measured after 30 mins by free radical analyzer. The data set is classed as physicochemical. To be noted: buffer, pH 7.4, 0.5 h. The procedure, abridged:
(§2)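 An H2S-selective mini-electrode was equilibrated in PBS pH 7.4, and compound was added to 100 μM final (1 % DMSO). Amperometric current was recorded for 30 min, with or without L-cysteine 4 mM added 10 min before. Current was converted to H2S using NaHS calibration (1–10 µM, pH 4.0); mean ± SEM.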

The subject of data set [4] is RBL-2H3. As to the kind of experiment: Inhibition of mast cell degranulation in DNP-HSA antigen sensitized rat RBL-2H3 cells assessed as reduction in beta-hexoaminosidase release at 100 uM preincubated for 5 mins followed by DNP addition and measured after 1 hr by multiplate reader. As to conditions: time 65.0 min. The data set is classed as functional, cell-based. The procedure, abridged: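 RBL-2H3 cells (72×10^3/well) were sensitized overnight with anti-DNP IgE 0.50 µg/ml, then moved to phenol-free DMEM with 1 mg/ml BSA. Cells were preincubated 5 min at 37 °C with 0.1 % DMSO, cromolyn 1 mM or compound 100 μM, then challenged with DNP-HSA 10 ng/ml. After 1 h, supernatant was incubated 1 h with 1.4 mM p-nitrophenyl-N-acetyl-β-D-glucosaminide (citrate pH 4.2), stopped with Trizma pH 9.4, and read at 405 nm.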

Data set [5] is described as follows: Half life in simulated gastric fluid at pH 1.2 in absence of pepsin at 100 uM incubated at 37 degreeC up to 24 hrs by UPHLC analysis. To be noted: simulated gastric fluid without pepsin. The data set is classed as ADME. The procedure, abridged:
(§3)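 A 10 mM DMSO stock was diluted to 100 μM in PBS (pH 7.4, 50 mM) or pepsin-free SGF (pH 1.2) and held at 37 ± 0.5 °C for 24 h. Timed aliquots were quantified by reverse-phase UHPLC-DAD against calibration curves (1.56–100 ppm), tracking the parent compound plus aminoacetate and corticosteroid metabolites. Pseudo-first-order t1/2 was calculated; n = 3.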

The nature of data set [6]: Induction of H2S release in PBS at pH 7.4 at 100 uM pretreated with L-Cys for 10 mins followed by compound addition and measured after 30 mins by free radical analyzer. The data set is classed as physicochemical. As to conditions: buffer, pH 7.4, 0.5 h. The procedure, abridged: as §2
Data set [7] can be described thus: Half life in PBS at pH 7.4 at 100 uM incubated at 37 degreeC up to 24 hrs by UPHLC analysis. Type of data set: ADME. The procedure, abridged: as §3
Data set [8] is described as follows: Solubility of compound in simulated gastric fluid at pH 1.2 in absence of pepsin at 5 mg incubated at 25 degreeC for 6 hrs by UHPLC analysis. Type of data set: ADME. To be noted: simulated gastric fluid without pepsin. The procedure, abridged: as §1
The nature of data set [9]: Solubility of compound in water at 5 mg incubated at 25 degreeC for 6 hrs by UHPLC analysis. Type of data set: physicochemical. The procedure, abridged:
as §1

Data set [10] deals with T1, Albumin (Bos taurus, UniProt P02769). Put plainly: Stability in 3% bovine serum albumin assessed as parent compound remaining at 200 uM incubated at 37 degreeC for 10 mins by UHPLC analysis. To be noted: cattle, 3% bovine serum albumin solution, read-out: Stability. Type of data set: ADME. The procedure, abridged:
(§4)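 A 10 mM DMSO stock was diluted to 200 μM in 3 % BSA in PBS and incubated at 37 ± 0.5 °C for up to 4 h. Timed samples were deproteinized with an equal volume of acetonitrile/0.1 % TFA, centrifuged, filtered and quantified by UHPLC. Results are given as pseudo-first-order t1/2 or % parent remaining at 10 min; n ≥ 3.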

Data set [11] addresses T1, Albumin. As to the kind of experiment: Half life in 3% bovine serum albumin at 200 uM incubated up to 4 hrs by UHPLC analysis. Type of data set: ADME. As to conditions: cattle, 3% bovine serum albumin solution. The procedure, abridged:
as §4

SMILES strings stand for the structures. Values after ≈ are worked out from the molar mass of the structure shown. Active and inactive are the calls of the source. The rule behind the calls is not given here. Some results are limits rather than exact numbers.

T1 sequence (P02769 whole entry): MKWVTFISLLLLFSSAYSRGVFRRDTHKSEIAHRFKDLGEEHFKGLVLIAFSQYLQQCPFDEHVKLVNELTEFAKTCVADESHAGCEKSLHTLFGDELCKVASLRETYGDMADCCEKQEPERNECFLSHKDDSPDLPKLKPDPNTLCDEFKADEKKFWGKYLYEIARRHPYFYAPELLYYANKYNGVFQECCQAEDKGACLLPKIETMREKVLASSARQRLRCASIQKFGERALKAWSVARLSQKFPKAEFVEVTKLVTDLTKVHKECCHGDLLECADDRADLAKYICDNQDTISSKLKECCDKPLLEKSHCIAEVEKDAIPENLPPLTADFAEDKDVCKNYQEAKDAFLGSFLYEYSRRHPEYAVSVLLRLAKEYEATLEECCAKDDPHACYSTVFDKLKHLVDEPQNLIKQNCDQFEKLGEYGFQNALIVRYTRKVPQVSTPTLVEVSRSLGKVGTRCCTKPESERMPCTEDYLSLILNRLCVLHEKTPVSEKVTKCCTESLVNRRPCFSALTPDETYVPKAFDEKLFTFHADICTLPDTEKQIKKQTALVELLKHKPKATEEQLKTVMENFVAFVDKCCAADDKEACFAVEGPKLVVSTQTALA

Usually solubility stands for the dissolved amount per volume that the medium holds. The low end stands for a poorly soluble substance, the high end for a readily soluble substance. By half-life is commonly meant the time in which the quantity being followed falls by half. Read a low half-life as rapid decline. As for `CCCC1O[C@@H]2C[C@H]3[C@@H]4CCC5=CC(=O)C=C[C@]5(C)[C@H]4[C@@H](O)C[C@]3(C)[C@]2(C(=O)COC(=O)CN=C=S)O1` (stereo partly drawn), the solubility at 6 h in data set [1], in data set [8] and in data set [9] was less than 0.1 µg/mL throughout. For the same molecule, the figures for the Activity entry in data set [2], in data set [3] and in data set [6] were “Non-Toxic”, ~ 2 uM and ~ 2 uM, respectively. In addition, the inhibition entry in data set [4] was “Active”. In addition, the half-life at 100 µM in [5] and in data set [7] was greater than 24 h in each case. Also, the remaining at 10 min, 200 µM in data set [10] came to 23%.
In the case of `CCCCC(=O)O[C@]1(C(=O)COC(=O)CN=C=S)[C@@H](C)C[C@H]2[C@@H]3CCC4=CC(=O)C=C[C@]4(C)[C@@]3(F)[C@@H](O)C[C@@]21C`, the solubility at 6 h in data set [1] was 0.12 µg/mL (≈ 0.208 µM); in [8], 0.16 µg/mL (≈ 0.278 µM); in data set [9], less than 0.1 µg/mL. In addition, the figures for the Activity entry in [2], in data set [3] and in [6] were “Toxic”, “Active” and “Active”, respectively. The half-life at 100 µM in [5] and in [7] was greater than 24 h each time. In [11], this molecule had a half-life at 200 µM of 1 h.
Consider `C[C@]12C=CC(=O)C=C1CC[C@@H]1[C@@H]2C(=O)C[C@@]2(C)[C@H]1CC[C@]2(O)C(=O)COC(=O)CN`, for which the inhibition result in data set [4] was “Active”.
For the molecule `[Na+].[SH-]` [SODIUM HYDROSULFIDE], the Activity entry in data set [3] and in data set [6] was “<= 20 uM” throughout.
For the molecule `C[C@@H]1C[C@H]2[C@@H]3CCC4=CC(=O)C=C[C@]4(C)[C@@]3(F)[C@@H](O)C[C@]2(C)[C@@]1(O)C(=O)COC(=O)CN`, in data set [4], the inhibition entry was “Active”.
With `C[C@@H]1C[C@H]2[C@@H]3CCC4=CC(=O)C=C[C@]4(C)[C@@]3(F)[C@@H](O)C[C@]2(C)[C@@]1(O)C(=O)COC(=O)CN=C=S`, the solubility at 6 h in data set [1] is less than 0.1 µg/mL; in data set [8] it was less than 0.1 µg/mL; in [9], 0.14 µg/mL (≈ 0.285 µM). For the same molecule, the Activity entry in data set [2] is reported as “Non-Toxic”; in data set [3], ~ 2 uM; in [6], ~ 2 uM. The inhibition result in data set [4] was “Active”. The values for the half-life at 100 µM in data set [5] and in data set [7] were 10 h and 0.7 h, respectively. For the same molecule, the remaining at 10 min, 200 µM in data set [10] came out at 6%.
As for `C[C@]12C=CC(=O)C=C1CC[C@@H]1[C@@H]2C(=O)C[C@@]2(C)[C@H]1CC[C@]2(O)C(=O)COC(=O)CN=C=S`, the figures for the solubility at 6 h in data set [1], in [8] and in data set [9] were 15.9 µg/mL (≈ 34.8 µM), 16.1 µg/mL (≈ 35.2 µM) and 5.26 µg/mL (≈ 11.5 µM), respectively. The figures for the Activity entry in data set [2], in [3] and in data set [6] were “Non-Toxic”, ~ 2 uM and ~ 2 uM, respectively. Also, the inhibition result in data set [4] was “Active”. In addition, the half-life at 100 µM is 18 h in data set [5] and 0.2 h in [7]. In addition, the remaining at 10 min, 200 µM in data set [10] stood at 19%.

These data come from ChEMBL document CHEMBL5579848, “Isothiocyanate-Corticosteroid Conjugates against asthma: Unity makes strength” (Eur J Med Chem, 2024).
